Most compounds without a hit are left out; they make up all but 1.3% or so of the library.
GRK2 aptamer HTS = human GRK2 inhibition via aptamer displacement | P25098 | bead flow cytometry, FAM-aptamer displacement from GRK2 | inhibition of aptamer binding, % at 10 µM | hit rate 0.59% among 330,000 | AID 488847;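 active = inhibition of aptamer binding above 40%, roughly 3 SD of noise, on plates passing a quality check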;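 note: median bead fluorescence of bound FAM aptamer so fluorescent compounds give negative values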
procasp7 counter = counter-screen for procaspase-3 activators: activators of human procaspase-7; P55210; recombinant procaspase-7, Ac-DEVD-pNA absorbance 405 nm; D23A/D198A/D206A triple mutant, cannot self-cleave; scale: DMSO 0, 5 µM enzyme 100; activation, % at 8.5 µM; hit rate 0.093% among 330,000; AID 463210;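 active = percent activation above the screen-wide mean plus 3 SD, cut at about 25% in these data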
Target sequence (P55210 whole entry D23A/D198A/D206A): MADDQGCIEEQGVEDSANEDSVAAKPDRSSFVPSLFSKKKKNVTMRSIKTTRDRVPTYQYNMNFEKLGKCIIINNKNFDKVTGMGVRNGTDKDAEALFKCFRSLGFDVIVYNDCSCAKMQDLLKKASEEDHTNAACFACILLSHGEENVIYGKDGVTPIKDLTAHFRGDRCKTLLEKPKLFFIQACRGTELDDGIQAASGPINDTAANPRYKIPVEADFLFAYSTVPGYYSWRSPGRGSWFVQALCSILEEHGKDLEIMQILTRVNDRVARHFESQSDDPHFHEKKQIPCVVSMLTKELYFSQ
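Test system: Procaspase-7 triple mutant (PC-7 D3A). Also added: Ac-DEVD-pNA substrate, 400 µM as added. Schedule: 1 h enzyme–compound preincubation and 2 h substrate reaction, both 25 °C. Signal: p-Nitroaniline absorbance at 405 nm, read at 0 and 120 min. Control set: low DMSO alone, high DMSO plus 5 µM PC-7.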
GASC-1 inh = blocks human GASC-1 demethylase activity. AID 2099. GST-JMJD2C(1-420) H3K9me3 demethylation, DELFIA europium. hit rate 0.069% among 330,000. inhibition, % at 2.35 µM. Q9H3R0;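 active = more than half of a compound's replicate wells show inhibition beyond 50%, single wells judged on their own value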;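 note: signal counts dimethyl H3K9 product captured on neutravidin plate; 0% = median of DMSO wells and 100% = 0.3 times that DMSO median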
VLA-4 inh = inhibition in a human VLA-4 binding assay | VLA-4 expressing cells, ligand binding flow cytometry | inhibition, % (about 7 µM as worked out from the volumes in the protocol) | hit rate 0.2% among 330,000; in the data active = inhibition above about 50%
proCasp3 act = activators of human procaspase-3; activation, % at 8.5 µM; hit rate 0.11% among 330,000; P42574; AID 463141; recombinant procaspase-3 D3A, Ac-DEVD-pNA absorbance 405 nm;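 active = activation above the mean of all tested compounds plus 3 SD, cut at about 21% in these data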;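 note: 0% = DMSO alone and 100% = DMSO wells spiked with extra 5 µM PC-3 D3A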
Target sequence (P42574 whole entry D9A/D28A/D175A): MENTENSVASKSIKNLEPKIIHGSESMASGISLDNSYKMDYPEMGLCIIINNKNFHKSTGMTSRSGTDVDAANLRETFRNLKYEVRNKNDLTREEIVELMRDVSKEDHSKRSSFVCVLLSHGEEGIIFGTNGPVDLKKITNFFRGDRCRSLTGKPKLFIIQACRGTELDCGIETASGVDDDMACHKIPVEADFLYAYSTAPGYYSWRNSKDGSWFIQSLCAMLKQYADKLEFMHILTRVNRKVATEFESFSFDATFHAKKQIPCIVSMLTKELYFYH
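Test system: Procaspase-3 D3A mutant; medium: Zinc-free HEPES/NaCl buffer with 0.01% Triton X-100 at pH 7.4; reagent: DEVD-pNA substrate; doses: one concentration, 8.5 µM nominal, 0.8% DMSO; times: 1 h preincubation plus 2 h reaction at 25 °C; signal: Epi-absorbance at 405 nm of released p-nitroaniline, 0 and 120 min; replicates: singlicate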
Hep lipid drop = modulators of hepatic lipid droplet formation. hit rate 0.4% among 240,000. AML12 mouse hepatocytes, oleate lipid droplets, BODIPY imaging. AID 1656. inhibition, % at 6.5 µM;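 active = lipid droplet intensity inhibited by at least 50%, with more than 500 cells counted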
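Material – AML12 mouse liver cells · Also added – oleate loading, 100 µM · Compound dosing – 6.5 µM single-point dosing · Times – overnight treatment with compound plus oleate · Measured by – fluorescence imaging, 20x objective, two fields per well · Read-out – percent inhibition of filter-corrected integrated lipid droplet intensity per well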
GRK2 CP1 = confirmation of human GRK2 inhibitors displacing RNA aptamer | shares compounds with GRK2 aptamer HTS | bead-bound GRK2, FAM-aptamer displacement, flow cytometry | aptamer displacement, % at 10 µM | hit rate 4% among 2,000;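 active = aptamer displacement above 40%, near three times the noise of non-fluorescent compounds, on plates passing quality checks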;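 note: negative values mostly reflect intrinsic compound fluorescence rather than true enhancement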
FAM quench CP1 = aptamer fluorescence quenching in GRK2 counter-screen; shares compounds with GRK2 aptamer HTS; 2,000 tested, under 10 active; Carboxyfluorescein RNA aptamer on beads, flow cytometry quenching; hits give low values; fluorescence response (% of DMSO), % at 10 µM; AID 504580;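 active = compounds that quench the bead-bound fluorescent RNA probe, cutting fluorescence to under half of the solvent control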;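 note: counterscreen run without GRK2 so only probe quenching by compound is measured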
* marks the source's active call; other numbers are inactive results.

`CCOC(=O)N1CCC(NC(=O)CS(=O)Cc2nc(-c3ccc(Cl)cc3)oc2C)CC1` (stereo unspecified) gave GRK2 aptamer HTS 0, procasp7 counter 3, GASC-1 inh -2, VLA-4 inh -2, proCasp3 act -4 and Hep lipid drop -17.
`CCCOc1ccc(N2CC(C(=O)Nc3ccccc3C(=O)NC)CC2=O)cc1` (stereo unspecified) gave GRK2 aptamer HTS 47*, procasp7 counter 10, GASC-1 inh -2, VLA-4 inh -8, proCasp3 act 9, Hep lipid drop -3, GRK2 CP1 0 and FAM quench CP1 98.
Cc1cccc(C)c1OCCCCN1CCNCC1 was read as GRK2 aptamer HTS 42*, procasp7 counter 3, GASC-1 inh -10, VLA-4 inh 6, proCasp3 act 8, Hep lipid drop 2, GRK2 CP1 -5 and FAM quench CP1 99.
CCCCC(=O)Nc1cc(C)c(NC(=O)c2ccco2)cn1 was read as GRK2 aptamer HTS 0, procasp7 counter -10, GASC-1 inh 12, VLA-4 inh 11, proCasp3 act 2 and Hep lipid drop 12.
`COc1ccccc1Oc1ccc(NC(=O)Cc2ccccc2)cc1` gave GRK2 aptamer HTS 4, procasp7 counter 13, GASC-1 inh -5, VLA-4 inh 5 and proCasp3 act -2.
C=CCn1cccc(C(=O)Nc2ccc(OC)c(OC)c2)c1=O was read as GRK2 aptamer HTS 48*, procasp7 counter -7, GASC-1 inh 3, VLA-4 inh -73, proCasp3 act -1, GRK2 CP1 0 and FAM quench CP1 97.
CC(C)n1cnc2cc(NCc3ccccc3O)ccc21 was read as GRK2 aptamer HTS 2, procasp7 counter -7, GASC-1 inh 3, VLA-4 inh -3, proCasp3 act 4 and Hep lipid drop 5.
`COc1ccccc1N1CCN(C(=O)c2cccc(S(=O)(=O)N3c4ccccc4CC3C)c2)CC1` (stereo unspecified) gave GRK2 CP1 -4 and FAM quench CP1 96.
Screening COc1ccccc1CNC(=O)c1cccc(NC(=O)c2ccccc2)c1 returned GRK2 aptamer HTS 1, procasp7 counter 5, GASC-1 inh -14, VLA-4 inh 2, proCasp3 act 1, Hep lipid drop 0, GRK2 CP1 -2 and FAM quench CP1 95.
For CC1(C)C2CC=C(/C=N/NC(=O)c3ccc(O)cc3)C1C2 (stereo unspecified) the results were GRK2 aptamer HTS 74*, procasp7 counter -1, GASC-1 inh -4, VLA-4 inh -1, proCasp3 act 0, Hep lipid drop 9, GRK2 CP1 -1 and FAM quench CP1 97.
Screening CCCC(=O)Nc1c2c(nn1-c1ccc(C)cc1)CS(=O)(=O)C2 returned GRK2 aptamer HTS 0, procasp7 counter 5, GASC-1 inh -6, VLA-4 inh -6, proCasp3 act 5 and Hep lipid drop 6.
Screening Cc1ccc(CNC(=O)CCC2CCCN(C(=O)c3ccc4c(c3)OCO4)C2)o1 (stereo unspecified) returned GRK2 aptamer HTS 45*, procasp7 counter -4, GASC-1 inh -12, VLA-4 inh 7, proCasp3 act 0, Hep lipid drop -2, GRK2 CP1 -2 and FAM quench CP1 93.
For COC(=O)c1cccc(C23CC4(C2)[C@H](CN(CC2CCCCC2)[C@@H]4c2ccccc2)C3c2ccccc2)c1 (stereo partly specified) the results were GRK2 aptamer HTS 85*, procasp7 counter 1, GASC-1 inh 0, VLA-4 inh 9, proCasp3 act 0, Hep lipid drop -1, GRK2 CP1 -8 and FAM quench CP1 100.
For Cc1cc(C)c(C)c(S(=O)(=O)N2CCN(C(=O)c3cc(S(=O)(=O)N4CCOCC4)ccc3F)CC2)c1C the results were GRK2 aptamer HTS 1, procasp7 counter 5, GASC-1 inh 5, VLA-4 inh 19, proCasp3 act -4, GRK2 CP1 -1 and FAM quench CP1 102.
CCn1nc(C)cc1C(=O)NC1CCCc2c1cnn2-c1ccc(C)c(C)c1 (stereo unspecified) was read as GRK2 aptamer HTS 0, procasp7 counter 3, GASC-1 inh -5, VLA-4 inh 10, proCasp3 act 4 and Hep lipid drop -6.
Screening O=C(NCc1ccccc1Cl)c1cccc(NC(=O)c2ccccc2)c1 returned GRK2 aptamer HTS 0, procasp7 counter 9, GASC-1 inh -3, VLA-4 inh 29, proCasp3 act 13, Hep lipid drop 18, GRK2 CP1 2 and FAM quench CP1 122.
CC12CCC(=O)N1C(C(=O)NNC(=O)c1ccccc1F)CS2 (stereo unspecified) was read as GRK2 aptamer HTS 6, procasp7 counter 14, GASC-1 inh -6, VLA-4 inh -7 and proCasp3 act 0.
`COc1ccccc1NC(=O)NC1(C(=O)N2CCCCCC2)CCCCC1` gave GRK2 aptamer HTS 95*, procasp7 counter 5, GASC-1 inh 7, VLA-4 inh 9, proCasp3 act 4, Hep lipid drop -5, GRK2 CP1 -3 and FAM quench CP1 95.
For Cn1c(C(=O)N2CCCC(C(=O)NCCCSC3CCCCC3)C2)cc2sccc21 (stereo unspecified) the results were GRK2 aptamer HTS 25, procasp7 counter -9, GASC-1 inh -6, VLA-4 inh 10, proCasp3 act -4, GRK2 CP1 1 and FAM quench CP1 96.
`Cc1ccc2[nH]c(-c3ccccc3)c(CN(C)C)c(=O)c2c1` gave GRK2 aptamer HTS 29, procasp7 counter -5, GASC-1 inh -16, VLA-4 inh 11, proCasp3 act 0, GRK2 CP1 -5 and FAM quench CP1 98.
`COc1ccc(NC(=O)N(C)C[C@H]2Oc3c(NS(=O)(=O)c4ccc(OC)cc4)cccc3C(=O)N([C@H](C)CO)C[C@@H]2C)cc1` gave GRK2 aptamer HTS 0, procasp7 counter 8, VLA-4 inh 11 and proCasp3 act 9.
Screening O=C(O)[C@H](Cc1ccccc1)NC(=O)N1CCN(c2ccc(F)cc2)CC1 returned GRK2 aptamer HTS 93*, procasp7 counter -1, GASC-1 inh -6, VLA-4 inh -3, proCasp3 act 2, Hep lipid drop 25, GRK2 CP1 1 and FAM quench CP1 102.
`CCN(CC)c1ccc(NC(=O)Cn2nnc(-c3cccc(OC)c3OC)n2)c(C)c1` gave GRK2 aptamer HTS 95*, procasp7 counter 18, GASC-1 inh -4, VLA-4 inh -10, proCasp3 act -5, Hep lipid drop 2, GRK2 CP1 1 and FAM quench CP1 96.
